Consider two molecules from paper PMC10915268 (Parasites, Hosts and Diseases, 2024).

The test system of series [1] is P. berghei NK65. In words: 4-day suppressive test in P. berghei NK65-infected ICR mice. The class given is in vivo, Plasmodium berghei (ICR mice). The gist of the method:
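6-week-old ICR-1 mice were inoculated on day 0 with 107 blood-stage P. berghei NK65. The test compound was given i.v. at 10, 20 or 30 mg/kg once daily for 4 days. Body weight, survival and blood parasites were recorded daily for 2 weeks. At 8 dpi mice were euthanized and livers and spleens harvested.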

Series [2] concerns P. falciparum 3D7 (CQ-sensitive strain). In words: In vitro antimalarial activity, P. falciparum 3D7. The class given is cell-based, Plasmodium falciparum. The settings on record: for 3D7 Relative SI: selective index (CC50/IC50), relative to SKM13-2HCl = 1.
Series [3] has as its system P. falciparum K1 (CQ-resistant strain). The series can be described thus: In vitro antimalarial activity, P. falciparum K1. The class given is cell-based, Plasmodium falciparum. The settings on record: for K1 Relative SI: selective index (CC50/IC50), relative to SKM13-2HCl = 1.
Series [4] can be described thus: In vivo PK assessment in mice. The settings on record: oral, 5 mg/kg single dose. Details: species or system ICR mice. The gist of the method:
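Healthy female 7-week-old ICR mice (about 30 g), kept under specific pathogen-free conditions, three per group. Each got a single oral dose of test compound at 5 mg/kg. Blood was drawn at various times and plasma stored at −80°C. Levels were measured by LC–MS/MS with calibration and QC standards. Kinetic parameters came from regression of plasma concentration versus time.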

A short description of series [5]: Turbidity of 1 mM drug in cell culture media. The series is classed as physicochemical. The settings on record: 1 mM dissolved in cell culture media (DMEM).
Series [6] relates to Vero cells. In words: Cytotoxicity test using the MTT assay. The series is classed as cell-based. The settings on record: read-out: Vero CC50, 2-day compound exposure. The gist of the method: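 Vero cells were seeded at 104 per well in DMEM with 10% FBS. 12 h later, serial concentrations of test compound were added for 2 days at 37°C, 5% CO2. MTT was then added for 2 h and absorbance read at 490 nm. CC50 was derived from percentage growth inhibition. Run in triplicate, mean±SD.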
A general note: Tetrazolium assays rely on reduction of a dye to a coloured formazan, in cell work by metabolically active cells.

Series [7] in a line: Solubility in deionized water. The series is classed as physicochemical. The settings on record: saturated aqueous solution, HPLC UV 342 nm. The gist of the method:
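Saturated solutions of the test compound salt were made in deionized water and measured by UHPLC with UV detection at 342 nm. 1% TFA in water was added to the solvent to keep the salt form. Standards at 5 concentrations gave a linear regression, from which solubility was calculated.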

The mark [8] stands for this setting: 10 mg/kg i.v. once daily for 4 days.
Setting [9] is: 20 mg/kg, organs collected 8 dpi.

On to `CCN(CC)CCCC(C)Nc1ccnc2cc(Cl)ccc12` (centres unmarked) [CQ, Chloroquine], for which the parasitemia result in series [1] (setting [8]) is “significantly reduced parasite density”. Further, the “3D7 Relative SI” value in series [2] is 6.0. Also, the “K1 Relative SI” value in series [3] is recorded as 3.5.

On to `CN(C)CCNC(=O)/C=C/[C@H](Cc1ccccc1)Nc1ccnc2cc(Cl)ccc12` [SKM13-2HCl], for which the parasitemia result in series [1] (setting [8]) is given as “increased parasitemia”; in series [1] (20 mg/kg i.v. once daily for 4 days), “effectively suppressed parasitemia”; in series [1] (30 mg/kg i.v. once daily for 4 days), “effectively suppressed parasitemia”. Also, the body weight entry in series [1] (10 mg/kg i.v. once daily for 4 days, infected mice) is reported as “not observed”. The liver pigmentation entry in series [1] (setting [9]) is “decreased liver pigmentation”. For the same molecule, the spleen size result in series [1] (setting [9]) is listed as “same size as those of the normal or CQ-treated groups”. In addition, in series [1] (30 mg/kg once daily, 6 dpi), the “curative effect (survival)” value is “complete curative effect”. Moreover, the “Tmax_h, time to peak concentration” value in series [4] was found to be 15 min. Further, the “elimination half-life (t1/2)” value in series [4] (comparison of both drugs) is recorded as “similar”. In addition, the “Cmax/AUC higher than that of SAM13-2HCl” value in series [4] (versus SAM13-2HCl) was 2 fold. Moreover, the turbidity entry in series [5] was “transparent”. The CC50 in series [6] stood at 55200 ± 1100 nM. For the same molecule, the IC50 in series [2] (read-out: 3D7 IC50, P. falciparum 3D7, synchronized parasites) came to 53.1 ± 10 nM; in series [3] (read-out: K1 IC50, P. falciparum K1, synchronized parasites) it was 366 ± 19.8 nM. The “3D7 Relative SI” value in series [2] was determined as 1.0. Further, the “K1 Relative SI” value in series [3] is recorded as 1. Besides, the “solubility in deionized water” value in series [7] worked out at 850.8 mg/mL.

A word on the CC50: it is the concentration at which the toxic effect on the cells reaches its halfway point. For orientation: IC50 means the point on the concentration scale where inhibition reaches its midpoint.
